The inhibition is the relative decrease from the control value, in per cent.

We go through 56 molecules from PubChem BioAssay AID1258 (University of Pittsburgh Molecular Library Screening Center, 2008).

The whole screen tested about 1,100 compounds, of which about 150 (14%) were called active. Roughly 1% stayed inconclusive and do not appear here. The list is a sample of the results. Unmarked numbers belong to inactive results.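 How the source made its calls: active means inhibition above about 50% in both repeat tests (limit read from the data); inconclusive means one repeat under the set limit, the other over it; inactive means both repeats under the set limit.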

The assay is described as follows: Leishmania major promastigote growth inhibition, confirmation, 1 µM repeat of primary hits (AID 1258). To be noted: L. major promastigote growth, resazurin fluorescence, 48 h; at 1 µM; active compounds read high. The gist of the method:
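Assay system: Leishmania major promastigote parasites. Amount: 5,000 promastigotes per well. Incubation: 44 h compound exposure plus 4 h dye step, both 28 °C. Evaluation: parasite viability inhibition versus plate controls. Benchmarks: DMSO high/low controls plus tamoxifen reference.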
A general note: Alamar Blue is a resazurin reagent that responds to reducing activity.
Take `COc1ccc2[nH]c(C)c(CCN(Cc3cccs3)C(=S)Nc3ccccc3OC)c2c1`: the inhibition was 28.7%. As for `COCCN(CCOC)S(=O)(=O)c1ccc(C(=O)Nc2nc3c(s2)CCc2ccccc2-3)cc1`, the figure is -8.24%; as for `Fc1cc(F)c2nc(Nc3nc4c(F)cccc4s3)sc2c1`, -9.65%. For `Nc1cccc(-c2cc(-c3ccccc3)nc(-c3cccc(N)c3)n2)c1`, the inhibition is -6.75%. The value for `CN(C)Cc1ccccc1C1(O)c2ccccc2CSc2ccccc21` (stereo unspecified) was -1.45%; that for `COc1ccc(-c2cc(C(F)(F)F)nc(S(C)(=O)=O)n2)cc1OC` was 36.4%.

As to `Cc1nn(-c2ccccc2)c2sc(C(=O)N(Cc3ccco3)C(C)C(=O)NC(C)(C)C)cc12` (stereo unspecified), the inhibition is -6.73%. As for `O=C(c1cccnc1)N(c1cc2sc(=O)oc2c2ccccc12)S(=O)(=O)c1ccccc1`, the figure is 95.1% (active).

`Cc1cccc(-n2c(N)cc(=O)nc2SC(C)C(=O)NC2CCCCC2)c1` (stereo unspecified): the inhibition was 29.9%. As for `COc1ccc(COC(=O)c2n[nH]c3ccccc23)cc1F`, the figure is -13%.

With `Cc1ccc(Nc2nc(CSc3nnnn3-c3ccccc3)cc(=O)[nH]2)cc1`, the inhibition is -2.73%. As to `Cc1cccc(-n2c(C)cc(/C=N/NC(N)=S)c2C)c1`, the inhibition is 15.8%. The value for `N#Cc1ccccc1-n1c(N)c(C(=O)N2CCCC2)sc1=S` was -0.236%. For `CCOC(=O)/C(N=Nc1cc(C(=O)O)cc(C(=O)O)c1)=C(\O)CCl`, the inhibition was -4.13%. `CCCCn1c(=S)[nH]c2cc(S(=O)(=O)N3CCCCC3)ccc21`: the inhibition is 9.63%. The value for `COC(=O)C1=C(C)N(c2ccc(C)cc2)/C(=C/c2ccc(O)cc2)C1=O` was 8.89%; that for `O=C(CCN1C(=O)c2ccccc2C1=O)Nc1cccc(F)c1` was -12.6%. The value for `O=C(NC(Cc1c[nH]c2ccccc12)C(=O)N/N=C/c1ccc(Br)cc1)c1cccs1` (stereo unspecified) was -12.7%; that for `CC(=O)NC1C(OCc2ccccc2)OC(COC(C)=O)C(OC(C)=O)C1OC(C)=O` (stereo unspecified) was -7.57%. The value for `CN(C)c1ccc(/C=N\S(=O)(=O)c2ccccc2)cc1` was -0.93%; that for `O=C(Nc1ccc2ccccc2c1)Nc1ccc2snnc2c1` was -30.1%.

Take `COc1ccc2c(c1)C=CC1(O2)N(CCO)c2ccccc2C1(C)C` (stereo unspecified): the inhibition was -3.93%.

Regarding `CCc1ccc(-c2nn(-c3ccccc3)cc2CSC(=N)N)cc1`, the inhibition was 46.8%.

`Cn1c(-c2sc3cc(C(F)(F)F)cnc3c2-c2ccccc2)n[nH]c1=S`: the inhibition is -17.6%. On to `c1ccc(Cc2cc[n+](Cc3ccccc3)cc2)cc1`, for which the inhibition was -17.2%. As for `C=CCNc1nnc(SCC(=O)N2CCCCC2)c2ccccc12`, the figure is -6.19%.

Consider `CC(C)Cc1nn2c(=O)cc(O)nc2s1`, for which the inhibition was -1.83%. For the molecule `Cc1nc([N+](=O)[O-])nn1C12CC3CC(CC(Br)(C3)C1)C2`, the inhibition is 38.5%. As for `c1ccc(C2CCC(N3CCC(N4CCCCC4)CC3)CC2)cc1` (stereo unspecified), the figure is 59.2% (active); as for `Cc1nnc(-c2ccc(Oc3ccc(C)c(C)c3)c([N+](=O)[O-])c2)o1`, -11.1%; as for `CS(=O)(=O)Nc1cccc(C2=NN(S(=O)(=O)c3ccccc3)C(c3cccs3)C2)c1` (stereo unspecified), -8.88%. As for `O=C(c1ccc(-c2ccccc2)cc1)C1CCCN(C(=O)c2cncs2)C1` (stereo unspecified), the figure is -12.9%; as for `Cc1nn(CC2CC2)c(=O)n1N(C)c1ncc(C(F)(F)F)cc1Cl`, -15.7%. The value for `CC1(C)CC(=O)c2c(n(S(=O)(=O)c3ccccc3)c3ccc(NS(=O)(=O)c4ccccc4)cc23)C1` was -25.3%. Consider `Cc1nc(N2CCOCC2)c2c(C)c(C(=O)Nc3ccc(C(F)(F)F)cc3)sc2n1`, for which the inhibition is 15.1%. The value for `N#Cc1ccc(N2Cc3ccccc3/C2=N/C(=O)Nc2ccc(Cl)cc2)cc1` was 14%; that for `CNC(=S)N/N=C/c1cn(Cc2ccc(C)cc2)c2ccccc12` was -4.3%. As for `CCOC(=O)C1=C(CC)Nc2ccccc2N=C1NC(=O)c1cccc(S(=O)(=O)N2CCCC2)c1`, the figure is -9.84%. `Cc1ccc(CN(N=Nc2nonc2N)c2nonc2N)c(C)c1`: the inhibition was -2.38%. The value for `CCc1nc(C)cn1S(=O)(=O)c1cc(OC)c(C)cc1C` was 0.254%; that for `CN(C)c1ccc(/C=C2\NC(=S)N(Cc3ccccc3)C2=O)cc1` was -11.8%. As for `Cc1c(Br)cc(C(=O)N2CCCCCC2)c(C)c1C`, the figure is -3.85%; as for `CCOC(=O)N1CCN(C(c2cccnc2)c2ccc3cccnc3c2O)CC1` (stereo unspecified), -7.1%. Take `CC(=O)NC1C(Oc2ccc(C)cc2)OC2COC(c3ccco3)OC2C1O` (stereo unspecified): the inhibition was -11.1%.

As for `O=C(/C=C/Sc1ncn[nH]1)c1ccc(Cl)cc1`, the inhibition was 29.4%.

For `CCOC(=O)c1c(C2CC2)csc1NC(=O)CSCc1c(C)noc1C`, the inhibition was -3.56%. As for `Clc1ccc(C2=CSC3=Nc4cccc5cccc(c45)N23)cc1`, the figure is -13.5%; as for `c1ccc(-c2cc(-c3nnc4sc(-c5ccccn5)nn34)[nH]n2)cc1`, 50.6% (active). For the molecule `Clc1ccc(-n2nnnc2-c2cnc(-c3ccccn3)nc2-c2cccs2)cc1`, the inhibition is -17.1%. The value for `CC12CCC(C(=O)N(NC(=O)c3ccccc3O)C1=O)C2(C)C` (stereo unspecified) was -15.5%; that for `O=C1N(Cc2ccc3c(c2)OCO3)c2ccccc2C1(O)c1c[nH]c2ccccc12` (stereo unspecified) was 0.0749%. Consider `c1ccc(CC2CCN(c3nc4ccccc4n4cnnc34)CC2)cc1`, for which the inhibition is -11.4%. The value for `N#C/C=C\Oc1ccc(Cl)cc1N` was -12.9%; that for `c1ccc2cc(OCCN3CCCC3)ccc2c1` was 12.5%; that for `Cc1cc(/C=C(/C#N)C(=O)Nc2ccc(Cl)cc2)c(C)n1-c1cccnc1` was -3.48%. For the molecule `N#Cc1ccc(-c2nc3cc(C#N)c(C#N)cc3nc2-c2ccccc2)cc1C#N`, the inhibition was -5.54%.
